ABHD5-PLIN5 inh: blocks binding of human ABHD5 to perilipin-5 | Q00G26+Q8WTS1 | Split G. princeps luciferase complementation, luminescence, 4 h | inhibition, % at 4 µM | actives 0.78% (n = 360,000);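 active = inhibition above the mean inhibition across every tested compound plus 3 SD, cut at about 22% in these data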;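 also: 0% = DMSO only wells and the 100% control is not disclosed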
Target sequence (Q00G26 whole entry, looked up): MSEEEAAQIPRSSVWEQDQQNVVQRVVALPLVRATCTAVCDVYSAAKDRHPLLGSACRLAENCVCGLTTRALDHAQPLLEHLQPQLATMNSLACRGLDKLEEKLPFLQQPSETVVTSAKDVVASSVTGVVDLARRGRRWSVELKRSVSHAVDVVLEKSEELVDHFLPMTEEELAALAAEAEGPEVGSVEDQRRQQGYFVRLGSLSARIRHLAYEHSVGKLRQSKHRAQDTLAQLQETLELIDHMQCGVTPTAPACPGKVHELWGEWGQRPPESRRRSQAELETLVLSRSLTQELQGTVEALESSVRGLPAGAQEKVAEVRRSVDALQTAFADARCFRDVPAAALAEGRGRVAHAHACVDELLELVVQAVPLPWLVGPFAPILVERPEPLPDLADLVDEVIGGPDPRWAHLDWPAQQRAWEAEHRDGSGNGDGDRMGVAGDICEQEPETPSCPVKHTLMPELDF
Target sequence (Q8WTS1 whole entry, looked up): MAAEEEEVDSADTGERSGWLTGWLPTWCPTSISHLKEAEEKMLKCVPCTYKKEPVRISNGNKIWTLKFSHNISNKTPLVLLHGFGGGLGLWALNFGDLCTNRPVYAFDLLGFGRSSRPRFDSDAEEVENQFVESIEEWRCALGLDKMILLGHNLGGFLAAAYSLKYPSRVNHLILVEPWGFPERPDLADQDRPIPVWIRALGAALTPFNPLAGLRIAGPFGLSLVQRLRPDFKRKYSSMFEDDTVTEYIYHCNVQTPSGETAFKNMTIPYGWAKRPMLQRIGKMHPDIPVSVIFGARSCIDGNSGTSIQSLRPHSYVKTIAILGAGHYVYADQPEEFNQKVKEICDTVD
A3G deaminase: blocks human APOBEC3G single-stranded DNA deamination; recombinant A3G, ssDNA deamination FAM/TAMRA fluorescence; inhibition, % at 20 µM; actives 0.28% (n = 330,000); AID 493012;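 active = inhibition of at least 40% at 20 µM, with no more than 30% in the related APOBEC3A deaminase screen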;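 also: plate controls were DMSO wells with A3G for no effect and wells lacking A3G enzyme for full effect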
PRMT1 FP inh: inhibitors of human PRMT1. Q99873. recombinant PRMT1, activity-based probe fluorescence polarization. inhibition, % at 2.79 µM. actives 1.3% (n = 370,000);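 active = inhibition above about 21% made by adding two undisclosed values, limit read from the data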
APOBEC3A inh: human APOBEC3A DNA deaminase inhibition | P31941 | recombinant A3A, FAM/TAMRA ssDNA deamination fluorescence | inhibition, % at 20 µM | actives 0.41% (n = 330,000);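 active = at least 40% inhibition at 20 µM here, with at most 30% in a related deaminase screen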;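 also: plate controls were A3A with DMSO for no effect and wells lacking A3A enzyme for full effect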
HCV NS3 hel inh: inhibitors of Hepatitis C virus NS3 helicase; inhibition, % at 10.9 µM; AID 1800; actives 0.56% (n = 290,000); NS3 helicase DNA unwinding, Cy5 molecular beacon fluorescence;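 active = inhibition above the mean of all tested compounds plus 3 SD, set per campaign, cut at about 35% in these data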;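 also: 0% = DMSO wells and 100% = thioflavine S control wells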
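Assay system – hepatitis C virus NS3 helicase domain fragment enzyme · Buffer or medium – MOPS pH 6.5, MgCl2, DTT, Tween20, BSA · Reagent – Cy5/quencher beacon DNA duplex and ATP to start · Compound – single 10.9 µM dose · Timing – 1 h at 25 °C · Technique – Cy5 beacon fluorescence read at start and 1 h · Measure – % inhibition of unwinding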
HCV core dimer: blocks dimerization of HCV core protein; TR-FRET GST/Flag-core106 dimerization, 1536-well; inhibition, % at 5 µM; actives 0.33% (n = 300,000); AID 1899;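 active = inhibition above the mean of all tested compounds plus 3 SD, set per screening campaign, cut at about 45% in these data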
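assay system = GST-tagged and Flag-tagged HCV core protein residues 1-106 | controls = unlabelled core106 and no-GST-core106 wells | incubation = compound-protein-antibody incubation 4 h at 22.5 °C | probe or stimulus = Eu donor and XL665 acceptor anti-tag antibodies | read-out = % inhibition based on acceptor/donor emission ratio | signal = TR-FRET 671 and 617 nm emission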
ABHD5 PLIN5 conf: confirmation of human ABHD5-PLIN5 interaction inhibitors. actives 67% (n = 2,200). biochemical ABHD5-PLIN5 interaction, luminescence. inhibition, % at 4 µM. shares compounds with ABHD5-PLIN5 inh; in the data active = inhibition above about 23%;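 also: 0% = DMSO vehicle wells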
HNF4 counter: active in HNF4 split-luciferase counter-screen for ABHD5-PLIN5 inhibitors. inhibition, % at 4 µM. actives 77% (n = 2,200). shares compounds with ABHD5-PLIN5 inh. HNF4 dimerization, luminescence, biochemical. AID 651674;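 active = mean inhibition across replicate wells exceeding the computed hit threshold, cut at about 13% in these data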;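 also: light from luciferase halves that rejoin when HNF4 fusion proteins dimerize; 0% = DMSO only wells and the 100% control is not given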
The depositor's hits bear a star. Hits are enriched below; roughly 2.9% of the tested compounds scored in any of these assays.

For COc1cccc(C(=O)/C=C/c2ccc(OCC#N)c(OC)c2)c1 the results were ABHD5-PLIN5 inh 55.1*, A3G deaminase -4.6, PRMT1 FP inh 6.2, APOBEC3A inh -0.9, HCV NS3 hel inh -11.7, HCV core dimer 6.4, ABHD5 PLIN5 conf 86.2* and HNF4 counter 77.2*.
COc1ccc(/C=C/C(=O)c2ccc(C)c([N+](=O)[O-])c2)cc1O was read as ABHD5-PLIN5 inh 40.4*, A3G deaminase -6.6, PRMT1 FP inh 1.4, APOBEC3A inh -3.1, HCV NS3 hel inh -8.2, HCV core dimer 2.2, ABHD5 PLIN5 conf 80.3* and HNF4 counter 72.8*.
Screening CNCCCOc1ccc(C)cc1OC returned ABHD5-PLIN5 inh 56.7*, A3G deaminase -7.2, PRMT1 FP inh 5.0, APOBEC3A inh -2.4, HCV NS3 hel inh -0.3, HCV core dimer 11.6, ABHD5 PLIN5 conf 1.9 and HNF4 counter -0.5.
`CC1CCN(S(=O)(=O)c2ccc3c(c2)NC(=O)CS3)CC1` gave ABHD5-PLIN5 inh -4.9, A3G deaminase -5.6, PRMT1 FP inh -2.3, APOBEC3A inh -2.4, HCV NS3 hel inh 1.4 and HCV core dimer -0.5.
For Cc1ccc(N2NC(=O)/C(=C/c3ccc(-c4ccc(Cl)c(C(=O)O)c4)o3)C2=O)cc1C the results were ABHD5-PLIN5 inh 0.8, A3G deaminase 1.0, PRMT1 FP inh 4.0, APOBEC3A inh 7.4, HCV NS3 hel inh 20.1 and HCV core dimer -43.5.
For COC(=O)CCCC(=O)OC the results were ABHD5-PLIN5 inh -10.0, A3G deaminase -0.6, PRMT1 FP inh 10.3 and APOBEC3A inh -1.0.
O=C1NC(=S)S/C1=C/c1ccc(N2CCOCC2)o1 was read as ABHD5-PLIN5 inh 44.0*, A3G deaminase 39.5, APOBEC3A inh 77.4, HCV NS3 hel inh 17.5, HCV core dimer -59.8, ABHD5 PLIN5 conf 41.9* and HNF4 counter 106.3*.
O=[N+]([O-])/C=C/c1cn(Cc2ccc(Cl)cc2)c2ccccc12 was read as ABHD5-PLIN5 inh 44.9*, A3G deaminase -4.8, PRMT1 FP inh -2.0, APOBEC3A inh -1.4, HCV NS3 hel inh 3.3, HCV core dimer 5.2, ABHD5 PLIN5 conf 98.4* and HNF4 counter 82.8*.
Screening COc1ccc(N2CCN(S(=O)(=O)CCNC(=O)Cc3ccc([N+](=O)[O-])cc3)CC2)cc1 returned ABHD5-PLIN5 inh 67.7*, A3G deaminase -3.7, PRMT1 FP inh 2.2, APOBEC3A inh -3.4, HCV NS3 hel inh -11.2, HCV core dimer -7.2, ABHD5 PLIN5 conf 1.1 and HNF4 counter -2.6.
O=C(C(Br)=Cc1ccccc1)c1ccccc1 was read as ABHD5-PLIN5 inh 50.8*, PRMT1 FP inh 8.4, ABHD5 PLIN5 conf 83.0* and HNF4 counter 97.6*.
For CC(C)(C)NC(=O)C(c1ccncc1)N(Cc1ccco1)C(=O)c1ccc(-c2ccccc2)[nH]1 (centres undefined) the results were ABHD5-PLIN5 inh 30.1*, A3G deaminase -4.7, PRMT1 FP inh 3.0, APOBEC3A inh -8.2, HCV NS3 hel inh 11.7, HCV core dimer 4.1, ABHD5 PLIN5 conf 31.4* and HNF4 counter 43.5*.
O=C(NCc1cccnc1)/C(=C/c1ccc(-c2ccc(Cl)cc2)o1)S(=O)(=O)c1ccccc1 was read as ABHD5-PLIN5 inh 79.6*, A3G deaminase -1.4, PRMT1 FP inh 7.3, APOBEC3A inh 1.8, HCV NS3 hel inh -18.2, HCV core dimer -2.1, ABHD5 PLIN5 conf 97.4* and HNF4 counter 88.1*.
For Cc1ccc2nc3cc([N+](=O)[O-])cc([N+](=O)[O-])c3cc2c1 the results were ABHD5-PLIN5 inh 39.1*, PRMT1 FP inh 2.0, HCV NS3 hel inh 12.4, ABHD5 PLIN5 conf 88.5* and HNF4 counter 46.9*.
CCCCN(C(C)=O)c1c(CC)nc2ccc(C(=O)Nc3cccc(OCC(=O)N(C)C)c3)cn12 was read as ABHD5-PLIN5 inh 9.0 and PRMT1 FP inh -1.4.
For O=C(CNC(=O)c1ccc(Br)cc1)NCC(=O)OCC(=O)c1ccc(F)cc1 the results were ABHD5-PLIN5 inh -4.2, A3G deaminase 3.9, PRMT1 FP inh -1.7, APOBEC3A inh 2.8 and HCV NS3 hel inh -3.7.
For CCN(c1ccccc1)S(=O)(=O)c1ccc(NC(=O)c2nc(S(C)(=O)=O)ncc2Cl)cc1 the results were ABHD5-PLIN5 inh 77.5*, A3G deaminase 3.4, APOBEC3A inh -2.9, HCV NS3 hel inh -15.6, HCV core dimer 11.7, ABHD5 PLIN5 conf 89.0* and HNF4 counter 104.2*.
`COc1ccccc1OCCNC(=O)C1CCN(C(C)=O)CC1` gave ABHD5-PLIN5 inh -16.4, A3G deaminase -9.4, PRMT1 FP inh -1.5, APOBEC3A inh -4.8, HCV NS3 hel inh 13.2 and HCV core dimer 9.3.
Screening COc1cc(/C=C/c2[nH]c(=O)[nH]c(=O)c2[N+](=O)[O-])cc([N+](=O)[O-])c1O returned ABHD5-PLIN5 inh 33.2*, A3G deaminase 1.9, PRMT1 FP inh -0.5, APOBEC3A inh 17.6, HCV NS3 hel inh 21.1, HCV core dimer -1.8, ABHD5 PLIN5 conf 43.9* and HNF4 counter 32.7*.
Screening Cc1cc(N2C(=O)C(O)=C(C(=O)c3cc4ccccc4o3)C2c2cccc(Br)c2)no1 (centres undefined) returned ABHD5-PLIN5 inh -43.1, A3G deaminase -4.0, PRMT1 FP inh 8.2, APOBEC3A inh -3.0, HCV NS3 hel inh 18.2 and HCV core dimer -6.0.
For O=C1CN(S(=O)(=O)c2cccc(Br)c2)CCN1 the results were ABHD5-PLIN5 inh -0.4, A3G deaminase -5.8, PRMT1 FP inh 4.1 and APOBEC3A inh -2.2.
`Cc1ccc(Cl)c(NC(=O)COC(=O)CNS(=O)(=O)/C=C/c2ccccc2)c1Cl` gave ABHD5-PLIN5 inh 44.1*, A3G deaminase -7.2, PRMT1 FP inh -1.4, APOBEC3A inh 0.2, HCV NS3 hel inh 1.0, HCV core dimer 0.1, ABHD5 PLIN5 conf 3.3 and HNF4 counter 5.7.
Screening N#C/C(=C/c1cccc(O)c1)C(=O)NCc1ccc(Cl)cc1 returned ABHD5-PLIN5 inh 23.7*, A3G deaminase 24.9, PRMT1 FP inh -1.4, APOBEC3A inh -1.5, HCV NS3 hel inh -8.3, HCV core dimer 12.1, ABHD5 PLIN5 conf 63.9* and HNF4 counter 55.1*.
`CCC1(C)NC(=O)N(CC(=O)Nc2sc3c(c2C(=O)OC)CCCCC3)C1=O` (centres undefined) gave ABHD5-PLIN5 inh -2.2, A3G deaminase -4.7, PRMT1 FP inh 0.1, APOBEC3A inh -2.7, HCV NS3 hel inh -3.9 and HCV core dimer 2.3.
Screening CC(=O)OC1CC2C(C)(C)C(=O)C=CC2(C)C2CCC3(C)C(c4ccoc4)OC(=O)C4OC43C12C (centres undefined) returned ABHD5-PLIN5 inh 23.7*, PRMT1 FP inh 1.3, ABHD5 PLIN5 conf 41.7* and HNF4 counter 34.0*.
Screening O=C1NN(c2ccccc2)C(=O)/C1=C/c1ccc(-c2ccc(C(=O)O)cc2)o1 returned ABHD5-PLIN5 inh 2.6, A3G deaminase 38.3, PRMT1 FP inh 15.6, APOBEC3A inh 60.7, HCV NS3 hel inh 0.5 and HCV core dimer -6.8.

Bioassay records (PubChem BioAssay)
